High-throughput results: PubChem, Sanford-Burnham Center for Chemical Genomics
FLuc inh counter – firefly luciferase enzyme inhibitors, primary screen, artefact control for luciferase-based inhibitor screens, biochemical, luminescence, ATPLite; Luciferin 4-monooxygenase (Photinus pyralis), P08659; 10 min; inhibition, % at 10 µM; 200,000 tested, 1.5% active; AID 1006, 2008;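 active = inhibition above about 50% when tested at 10 µM, limit read from the data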
Target sequence (P08659 whole entry, looked up): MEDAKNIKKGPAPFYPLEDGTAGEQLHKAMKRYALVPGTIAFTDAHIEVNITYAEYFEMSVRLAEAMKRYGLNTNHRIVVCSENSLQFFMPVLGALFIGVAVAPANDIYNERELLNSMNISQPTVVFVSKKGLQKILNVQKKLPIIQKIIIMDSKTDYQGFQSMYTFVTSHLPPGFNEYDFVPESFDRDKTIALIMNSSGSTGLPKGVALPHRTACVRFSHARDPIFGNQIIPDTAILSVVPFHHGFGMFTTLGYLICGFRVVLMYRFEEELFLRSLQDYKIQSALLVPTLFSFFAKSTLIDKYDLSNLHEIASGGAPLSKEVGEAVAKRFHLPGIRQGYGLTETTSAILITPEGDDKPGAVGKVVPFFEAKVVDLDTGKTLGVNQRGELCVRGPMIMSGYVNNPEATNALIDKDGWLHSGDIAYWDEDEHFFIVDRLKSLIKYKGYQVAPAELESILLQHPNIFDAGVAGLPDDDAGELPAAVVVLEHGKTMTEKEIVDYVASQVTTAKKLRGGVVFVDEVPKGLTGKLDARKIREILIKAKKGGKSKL
FLuc act counter – FLuc activators, initial screening, artefact control for FLuc-dependent activation tests, biochemical, ATPlite luminescence; 200,000 tested, under 10 active; activation factor at 10 µM; ATPlite luciferase biochemical, 10 min; 0 = ATP-free wells, 1 = DMSO control; Luciferin 4-monooxygenase (Photinus pyralis), P08659;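 active = luciferase activation factor, scaled between plate controls, of at least 2 with compound at 10 µM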
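test system = cell-free luciferase reagent | medium = PBS as buffer for the ATP substrate | dosing = test compounds dosed from 2 mM stocks in 100% DMSO | incubation = 10 min at ambient temperature | detection = luminescence measurement of luciferase light output | benchmarks = low control with PBS replacing ATP, high control enzyme plus ATP without compound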
TRAIL sens C8 – viability loss with TRAIL in NB7+C8 cells, primary screen, TRAIL sensitizer project, cell-based, ATPlite luminescence. inhibition (viability loss, TRAIL sensitization), % at 10 µM. 360,000 tested, 1% active;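 active = compounds causing at least 50% loss of cell viability in the single-dose screen, relative to plate controls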
PPC-1+TRAIL kill – compounds killing PPC-1 cancer cells with TRAIL present, primary screen, TRAIL potentiator project, ATPLite luminescence, uHTS; PPC-1 cells + TRAIL, ATPLite viability luminescence; cell killing (% activity), % at 4 µM or 5 µM; 220,000 tested, 0.41% active;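 active = cell killing above 50% in the first pass at 4 µM, then a duplicate retest at 5 µM averaging 50% or more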
Hits are given with their value. This is a sample that favours compounds with a hit; in the whole collection about 1.5% have one here.

Results for CCOC(=O)[C@]12Cc3cc(Cl)ccc3[C@H]1N(C1CCCCC1)C(=O)c1ccccc12 ?
TRAIL sens C8: 96

What do the screens show for `COc1ccc(Oc2cc(NC(=O)c3nn(C)cc3[N+](=O)[O-])cc([N+](=O)[O-])c2)cc1`?
FLuc inh counter: inactive; FLuc act counter: inactive; TRAIL sens C8: 88; PPC-1+TRAIL kill: inactive

Results for CC(C)(O)/C=C/C(=O)C(C)(O)C1C(O)CC2(C)C3CC=C4C(C=C(O)C(=O)C4(C)C)C3(C)C(=O)CC12C (stereo not drawn) ?
TRAIL sens C8: 62

Results for CC12CC[C@H]3[C@@H](CCC4(O)C[C@H](O)CCC34/C=N/NC(=O)c3ccccc3Cl)C1(O)CCC2C1=CC(=O)OC1 (stereo partly drawn) ?
TRAIL sens C8: inactive; PPC-1+TRAIL kill: inactive

How did COc1cccc(C(c2nnnn2Cc2ccccc2)N2CCC(n3c(=O)[nH]c4ccccc43)CC2)c1OC (stereo not drawn) do in these assays?
TRAIL sens C8: inactive

How did O=[N+]([O-])c1ccc(Cl)c([N+](=O)[O-])c1 do in these assays?
TRAIL sens C8: 81

How did C[C@H]1O[C@@H](OC2CC[C@]3(C=O)[C@H]4CC[C@]5(C)[C@@H](C6=CC(=O)OC6)CC[C@]5(O)[C@@H]4CC[C@]3(O)C2)CC2OC(C)(C)OC21 (stereo partly drawn) do in these assays?
TRAIL sens C8: 48

Results for CCOC(=O)C(O)(c1ccc(NC(=O)c2ccc(Cl)c(Cl)c2)cc1)C(F)(F)F (stereo not drawn) ?
TRAIL sens C8: inactive; PPC-1+TRAIL kill: inactive

Results for CCOC(=O)[C@]12Cc3ccc(C)cc3[C@H]1N(C1CCCCC1)C(=O)c1cc(OC)ccc12 ?
TRAIL sens C8: 95

What do the screens show for `COc1ccc(-n2nnnc2C(C2CC2)N2CCC(n3c(=O)[nH]c4ccccc43)CC2)cc1` (stereo not drawn)?
TRAIL sens C8: inactive

How did Cc1cc(C=C2C(=O)NC(=O)NC2=O)c(C)n1-c1ccc2c(c1)OCO2 do in these assays?
FLuc inh counter: 56; FLuc act counter: inactive; TRAIL sens C8: inactive; PPC-1+TRAIL kill: inactive

Results for CN(C)C(=O)Oc1ccc(OCc2nc3ccccc3[nH]2)cc1 ?
FLuc inh counter: 80; FLuc act counter: inactive; TRAIL sens C8: 68; PPC-1+TRAIL kill: inactive

How did CCOC(=O)[C@]12Cc3cc(C)ccc3[C@H]1N(C1CCCCC1)C(=O)c1ccccc12 do in these assays?
TRAIL sens C8: 92

What do the screens show for `CCOC(=O)[C@]12Cc3cc(Cl)ccc3[C@H]1N(C1CCCCC1)C(=O)c1cc(OC)ccc12`?
TRAIL sens C8: 96

How did Cc1ccc(C[n+]2c(-c3ccc(C)cc3)cc(-c3ccc(C)cc3)cc2-c2ccc(C)cc2)cc1 do in these assays?
TRAIL sens C8: 63

Results for CCC(=O)[C@@H](C)[C@@H](O)[C@H](C)C[C@@H](C)C1OC(=O)C[C@@]2(O)CC=C(C)C(O2)C(C)=CCCC[C@H](O[C@H]2C[C@@H](OC(N)=O)[C@H](O)[C@@H](C)O2)C=C[C@H](C)C[C@H]1C (stereo partly drawn) ?
TRAIL sens C8: inactive

How did Cc1cc(C(=O)CS(=O)(=O)c2ccccc2)cc(C)c1OC(=O)N(C)C do in these assays?
FLuc inh counter: 78; FLuc act counter: inactive; TRAIL sens C8: inactive; PPC-1+TRAIL kill: inactive

What do the screens show for `CCN1CCC(NCC2CCCCC2)CC1`?
TRAIL sens C8: inactive

Results for C=C1C(=O)OC2CC(C)C3C=CC(=O)C3(C)C(O)C12 (stereo not drawn) ?
TRAIL sens C8: 86

Results for Cc1ccc(-n2cc(CNC(C)Cc3cnccn3)c(-c3cccc(C)c3)n2)cc1 (stereo not drawn) ?
FLuc inh counter: inactive; FLuc act counter: inactive; TRAIL sens C8: inactive; PPC-1+TRAIL kill: inactive

What do the screens show for `CN(C)C(=O)Oc1ccc(OC(=O)N(C)C)cc1`?
FLuc inh counter: inactive; FLuc act counter: inactive; TRAIL sens C8: inactive; PPC-1+TRAIL kill: inactive

How did CC(=O)O[C@H]1[C@H]2O[C@]23[C@@H]2CC[C@]4(O)C[C@@H](O)CC[C@]4(C)C2CC[C@]3(C)[C@H]1c1ccc(=O)oc1 (stereo partly drawn) do in these assays?
TRAIL sens C8: 64

What do the screens show for `CCCN1CCc2cccc3c2[C@H]1Cc1ccc(O)c(O)c1-3`?
TRAIL sens C8: 46

Results for COc1ccc(N=Cc2c(O)n(-c3ccc(C)cc3)c(=O)[nH]c2=O)cc1 ?
FLuc inh counter: inactive; FLuc act counter: inactive; TRAIL sens C8: inactive; PPC-1+TRAIL kill: inactive

How did c1ccc2sc(NC3=NCCN3)nc2c1 do in these assays?
FLuc inh counter: inactive; FLuc act counter: inactive; TRAIL sens C8: inactive; PPC-1+TRAIL kill: inactive

How did Cc1ccc(-n2c(O)c(/C=N/N3CCCCCC3)c(=O)[nH]c2=O)cc1C do in these assays?
TRAIL sens C8: inactive; PPC-1+TRAIL kill: inactive

How did CCOC(=O)[C@]12Cc3ccc(C)cc3[C@H]1N(C1CCCCC1)C(=O)c1ccccc12 do in these assays?
TRAIL sens C8: 86

How did CCOC(=O)[C@]12Cc3ccccc3[C@H]1N(C(C)C)C(=O)c1ccccc12 do in these assays?
TRAIL sens C8: inactive

Results for Cc1cc(/C=C2\C(=O)NC(=O)N(C)C2=O)c(C)n1-c1ccc2c(c1)OCO2 ?
FLuc inh counter: 61; FLuc act counter: inactive; TRAIL sens C8: inactive; PPC-1+TRAIL kill: inactive

How did Nc1ccccc1C(=O)OCC(=O)c1ccc2c(c1)OCCO2 do in these assays?
FLuc inh counter: 97; FLuc act counter: inactive; TRAIL sens C8: inactive; PPC-1+TRAIL kill: inactive

What do the screens show for `CCN1CCN(CC(c2ccccc2)c2ccccc2)CC1`?
TRAIL sens C8: inactive

What do the screens show for `CC(=O)O[C@H]1C[C@@H]2OC3C=C(C)CCC3(C)[C@@]1(C)[C@@]21CO1` (stereo partly drawn)?
TRAIL sens C8: inactive

How did CC1(C)C(C(=O)NN2C(=O)c3ccccc3C2=O)C1(C)C do in these assays?
FLuc inh counter: inactive; FLuc act counter: inactive; TRAIL sens C8: inactive; PPC-1+TRAIL kill: inactive

How did COc1cccc(CNCCc2c[nH]c3ccccc23)c1OC do in these assays?
FLuc inh counter: inactive; FLuc act counter: inactive; TRAIL sens C8: inactive; PPC-1+TRAIL kill: inactive

Results for CCC/C=N/O ?
TRAIL sens C8: inactive

Results for CCOC(=O)[C@]12Cc3cc(OC)ccc3[C@H]1N(C)C(=O)c1ccccc12 ?
TRAIL sens C8: inactive

Results for COc1ccc2nc(NC3=NCCN3)sc2c1 ?
FLuc inh counter: 57; FLuc act counter: inactive; TRAIL sens C8: inactive; PPC-1+TRAIL kill: inactive
